The source made the active and inactive calls. No cut-off for these calls is given here.
Legend:
[1] = molecular target: T1, Enoyl-[acyl-carrier-protein] reductase [NADH] (Mycobacterium tuberculosis) (UniProt P9WGR1); assay: Inhibition of InhA in Mycobacterium tuberculosis H37Ra assessed as reduction in mycolic acids synthesis by measuring FAME level at 200 uM incubated for 48 hrs using [14C]acetate by TLC based metabolic labeling assay relative to control
T1 sequence (whole entry): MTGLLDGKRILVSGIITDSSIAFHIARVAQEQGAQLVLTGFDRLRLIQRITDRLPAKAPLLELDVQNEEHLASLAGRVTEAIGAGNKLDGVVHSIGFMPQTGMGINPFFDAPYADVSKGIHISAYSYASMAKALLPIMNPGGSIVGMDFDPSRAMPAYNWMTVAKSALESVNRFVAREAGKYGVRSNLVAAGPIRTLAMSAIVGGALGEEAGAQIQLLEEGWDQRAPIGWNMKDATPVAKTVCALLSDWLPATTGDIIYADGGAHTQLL
Procedure, shortened: (§1)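 H37Ra in 7H9/ADC/Tween 80 at OD600 0.290 received compound at 200 μM final (1% DMSO), with isoniazid 40 μM as control. After 24 h, 14C acetate (0.5 μCi/mL) was added for a further 24 h. FAMEs and MAMEs were prepared from whole cells, loaded normalised to OD600, separated by TLC, and detected by autoradiography.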

[2] = molecular target: T1, Enoyl-[acyl-carrier-protein] reductase [NADH] (Mycobacterium tuberculosis); assay: Inhibition of InhA in Mycobacterium tuberculosis H37Ra assessed as reduction in mycolic acids synthesis by measuring MAME level at 200 uM incubated for 48 hrs using [14C]acetate by TLC based metabolic labeling assay relative to control; procedure, shortened: as §1
[3] = molecular target: T1, Enoyl-[acyl-carrier-protein] reductase [NADH] (Mycobacterium tuberculosis); assay: Inhibition of InhA in Mycobacterium tuberculosis H37Ra assessed as accumulation of trehalose monomycolates at 200 uM incubated for 48 hrs using [14C]acetate by TLC based metabolic labeling assay relative to control
Procedure, shortened: (§2)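 H37Ra was grown statically at 37 °C in 7H9/ADC/0.05% Tween 80 to OD600 0.290. Compound was added at 200 μM final (1% DMSO), with isoniazid 40 μM as control inhibitor. After 24 h shaking, 14C acetate (0.5 μCi/mL) was added for another 24 h. Total lipids were extracted with chloroform/methanol and washed biphasically. TLC in chloroform/methanol/water 20:4:0.5, then autoradiography.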

[4] = molecular target: T1, Enoyl-[acyl-carrier-protein] reductase [NADH] (Mycobacterium tuberculosis); assay: Inhibition of InhA in Mycobacterium tuberculosis H37Ra assessed as decrease in trehalose dimycolates level at 200 uM incubated for 48 hrs using [14C]acetate by TLC based metabolic labeling assay relative to control; procedure, shortened: as §2
[5] = molecular target: T1, Enoyl-[acyl-carrier-protein] reductase [NADH] (Mycobacterium tuberculosis); assay: (§3) Inhibition of hexahistidine-SUMO tagged Mycobacterium tuberculosis InhA expressed in Escherichia coli BL21(DE3) at 0.1 mM preincubated for 10 mins with NADH before addition of 2-trans-octanoyl-CoA as substrate and measured after 20 mins by NADH oxidation detection based colorimetric assay relative to control
Procedure, shortened: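 Percent inhibition at 100 μM: tag-cleaved InhA (100 nM) in 30 mM PIPES pH 7.5, 50 mM NaCl, 0.1 mM EDTA was preincubated 10 min at room temperature with 0.25 mM NADH and compound (1% DMSO). Reaction started with 1.5 mM 2-trans-octanoyl-CoA final. NADH oxidation was read at 340 nm for 20 min.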

[6] = molecular target: T2, Enoyl-[acyl-carrier-protein] reductase [NADH] (Mycobacterium tuberculosis, UniProt P9WGR1); assay: Inhibition of hexahistidine-SUMO tagged Mycobacterium tuberculosis InhA expressed in Escherichia coli BL21(DE3) at preincubated for 10 mins with NADH before addition of 2-trans-octanoyl-CoA as substrate and measured after 20 mins by NADH oxidation detection based colorimetric assay
T2 sequence (P9WGR1 whole entry): T1 sequence (whole entry)

[7] = molecular target: T1, Enoyl-[acyl-carrier-protein] reductase [NADH] (Mycobacterium tuberculosis); assay: Binding affinity to hexahistidine-SUMO tagged Mycobacterium tuberculosis InhA expressed in Escherichia coli BL21(DE3) at 1 mM in presence of 0.5 mM NAD+ by NMR spectroscopy
Procedure, shortened: (§4)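 Ligand-observed NMR binding (CPMG T2 relaxation, WaterLOGSY, STD): 20 μM InhA (His6-SUMO tag removed by Ulp1, then gel-filtered) with 0.5 mM NAD+ and fragment at 1 mM. All three techniques were run on each fragment to validate thermal-shift hits.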

[8] = molecular target: T1, Enoyl-[acyl-carrier-protein] reductase [NADH] (Mycobacterium tuberculosis); assay: Binding affinity to hexahistidine-SUMO tagged Mycobacterium tuberculosis InhA expressed in Escherichia coli BL21(DE3) at 1 mM in presence of 0.5 mM NAD+ by CPMG NMR analysis; procedure, shortened: as §4
[9] = molecular target: T1, Enoyl-[acyl-carrier-protein] reductase [NADH] (Mycobacterium tuberculosis); assay: Binding affinity to hexahistidine-SUMO tagged Mycobacterium tuberculosis InhA expressed in Escherichia coli BL21(DE3) at 1 mM in presence of 0.5 mM NAD+ by WaterLOGSY NMR analysis; procedure, shortened: as §4
[10] = molecular target: T1, Enoyl-[acyl-carrier-protein] reductase [NADH] (Mycobacterium tuberculosis); assay: as §3, with “2” for “0.1”
Procedure, shortened: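 InhA 100 nM in PIPES pH 7.5/NaCl/EDTA was preincubated 10 min with 0.25 mM NADH and fragment (1% DMSO). Reaction started with 1.5 mM 2-trans-octanoyl-CoA. A340 decrease was followed for 20 min.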

## NCc1ccc(NS(=O)(=O)/C=C/c2cccc(C(F)(F)F)c2)cc1
[1]
  inhibition: inactive
[2]
  inhibition: inactive
[3]
  inhibition: inactive
[4]
  inhibition: inactive

## NC(=O)c1cccc(NS(=O)(=O)/C=C/c2cccc(C(F)(F)F)c2)c1
[5]
  inhibition: 0%

## Cc1c(S(=O)(=O)Nc2cccc(CN)c2)sc2ccc(Cl)cc12
[1]
  inhibition: inactive
[2]
  inhibition: inactive
[3]
  inhibition: inactive
[4]
  inhibition: inactive

## NNC(=O)c1ccncc1
[1]
  inhibition: 100%
[2]
  inhibition: 100%

## NCc1cccc(NS(=O)(=O)c2cc3ccccc3s2)c1
[1]
  inhibition: inactive
[2]
  inhibition: inactive
[3]
  inhibition: inactive
[4]
  inhibition: inactive

## NCc1cccc(NS(=O)(=O)c2cc3ccccc3o2)c1
[6]
  IC50: 22 µM
[1]
  inhibition: inactive
[2]
  inhibition: inactive
[3]
  inhibition: inactive
[4]
  inhibition: inactive

## O=C(O)c1ccccc1-n1cccn1
[7]
  Activity: Active
[8]
  Activity: Active
[9]
  Activity: Active
[10]
  inhibition: inactive

## Cc1c(S(=O)(=O)Nc2cccc(CN)c2)sc2ccc(F)cc12
[1]
  inhibition: inactive
[2]
  inhibition: inactive
[3]
  inhibition: inactive
[4]
  inhibition: inactive

## O=C(O)c1ccccc1C(=O)c1ccc(Cl)c([N+](=O)[O-])c1
[7]
  Activity: Active
[8]
  Activity: Active
[9]
  Activity: Active
[10]
  inhibition: inactive

## O=C(O)/C=C/c1cccc(C(F)(F)F)c1
[7]
  Activity: Active
[8]
  Activity: Active
[9]
  Activity: Active

## O=C(O)c1cc2ccccc2cc1O
[7]
  Activity: Active
[8]
  Activity: Active
[9]
  Activity: Active
[10]
  inhibition: inactive

## NCc1cccc(NS(=O)(=O)/C=C/c2cccc(C(F)(F)F)c2)c1
[1]
  inhibition: Active
[2]
  inhibition: Active
[3]
  inhibition: Active
[4]
  inhibition: Active

## O=C(O)CCc1cccc(Cl)c1
[7]
  Activity: Active
[8]
  Activity: Active
[9]
  Activity: Active
[10]
  inhibition: inactive

From ChEMBL document CHEMBL4402593, “Fragment-Based Design of Mycobacterium tuberculosis InhA Inhibitors” (J Med Chem, 2020)
